From publication PMC3702663 (Journal of chemical information and modeling, 2013)
Like-named read-outs stand apart in the source and are kept apart here.

Key:
[1] = target: T1, DOP receptor (Homo sapiens, UniProt P41143); assay: Competitive inhibition of 3H-diprenorphine binding at the DOP receptor; details: 3H-diprenorphine 0.3 nM
[2] = target: T2, MOP receptor (Homo sapiens, UniProt P35372); assay: Competitive inhibition of 3H-diprenorphine binding at the MOP receptor; details: 3H-diprenorphine 0.3 nM
[3] = target: T1, DOP receptor; assay: BRET-based G protein; assay type: cell-based
[4] = target: T2, MOP receptor; assay: BRET-based G protein; assay type: cell-based
[5] = target: T3, hKOP receptor (Homo sapiens, UniProt P41145); assay: BRET-based arrestin3 recruitment assay, hKOP-RLuc8 with arrestin3-mVenus; assay type: cell-based; details: Potency for arrestin3 recruitment at hKOP receptor, 5 min after ligand
How it was run: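 HEK293T cells transfected with polyethylenimine (1:3) using 0.2 µg hKOP receptor with C-terminal RLuc8, 15 µg human arrestin3-mVenus and 4.8 µg empty vector (20 µg total), grown in DMEM/10% FBS. Assayed 48 h post-transfection: cells resuspended in PBS, ~200,000/well, 5 µM coelenterazine H, then ligand 5 min later.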

[6] = target: T3, hKOP receptor; assay type: binding
[7] = target: T3, hKOP receptor; assay: BRET-based G protein; assay type: cell-based; details: relative to EKC

CC[C@]12CCN(CC3CC3)[C@H](C(=O)c3ccc(O)cc31)[C@@H]2C [EKC, ethylketocyclazocine, reference compound]
Ki ([1]; Ki at the DOP receptor, reference ligand): 0.25 ± 0.031 µM | Ki ([2]; Ki at the MOP receptor, reference ligand): 0.17 ± 0.1 µM

O=C(CN1CCCC1C(=O)Nc1nccs1)Nc1cccc(F)c1 (centres unmarked) [MCKK-17R, 1-(2-(3-fluorophenylamino)-2-oxoethyl)-N-(thiazol-2-yl)pyrrolidine-2-carboxamide]
Ki ([1]; Ki DOP, means ± S.E.M. (n=3)): 290 µM | Ki ([2]; Ki MOP, means ± S.E.M. (n=3)): 510 µM | EC50 [3]: > 1 mM | Agonistic activity at the DOP receptor, in words ([3]; BRET): most active enantiomer at the DOP receptor | Agonistic activity at the MOP receptor, in words [4]: Neither the racemic nor the MCKK-17 stereoisomers displayed significant activity | EC50 [5]: > 1000 µM

O=C(CN1CCCC1C(=O)Nc1nccs1)Nc1cccc(F)c1 (racemic) [MCKK-17, 1-(2-(3-fluorophenylamino)-2-oxoethyl)-N-(thiazol-2-yl)pyrrolidine-2-carboxamide]
Inhibition of 3H-diprenorphine binding (primary testing) ([6]; 100 µM compound, 3H-diprenorphine 0.3 nM): partially but significantly inhibited | EC50 [3]: > 1 mM | Agonistic activity at the MOP receptor, in words [4]: Neither the racemic nor the MCKK-17 stereoisomers displayed significant activity | EC50 [5]: 160 ± 38 µM

O=C(CN1CCCC1C(=O)Nc1nccs1)Nc1cccc(F)c1 (centres unmarked) [MCKK-17S, 1-(2-(3-fluorophenylamino)-2-oxoethyl)-N-(thiazol-2-yl)pyrrolidine-2-carboxamide]
Ki [6]: 120 µM | Ki ([1]; Ki DOP, means ± S.E.M. (n=3)): > 10000 µM | Ki ([2]; Ki MOP, means ± S.E.M. (n=3)): > 10000 µM | Agonistic activity (GαoB activation) at hKOP receptor, in words [7]: full agonism relative to EKC | Agonistic activity at the DOP receptor, in words ([3]; BRET): did not significantly activate the DOP receptor | EC50 ([3]; read-out: Potency for G protein activation at the DOP receptor, BRET): > 1 mM | Agonistic activity at the MOP receptor, in words [4]: Neither the racemic nor the MCKK-17 stereoisomers displayed significant activity | EC50 [5]: 120 ± 47 µM
